The nature of assay [1]: Induction of relaxation in forskolin-induced carbachol pre-contracted C57BL/6 mouse trachea incubated for 30 mins. It is filed as functional, tissue-based. A digest of the protocol:
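Male C57BL/6 tracheal rings at 0.35 g tension in Krebs (95% O2/5% CO2, 37°C). Rings were precontracted with 10 µM carbachol before cumulative half-log PGE2 (0.1 nM–30 µM). Curves were repeated in the same ring after 30 min with 3 nM antagonist or DMSO, and 10 µM forskolin set maximal relaxation. pKB = log(CR−1) − log[B].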

Assay [2] is described as follows: Inhibition of EFS-induced contraction of Beagle dog bronchiole. It counts as functional, tissue-based, Canis lupus familiaris.
A short description of assay [3]: Induction of relaxation in […] C57BL/6 mouse trachea at 0.1 to 30 uM incubated for 30 mins relative to control (reference value: 21.6 +/- 8.8%). It counts as functional. The arrangement: scale not given: the % may be the effect or the level left. The following applies: dose 0.1-30 µM, 0.5 h.
A short description of assay [4]: Inhibition of EFS-induced contraction of human myometrium incubated for 60 mins. It is filed as functional, tissue-based. Summed up: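 Human myometrial strips (donors aged 24–76) in a 15 mL Krebs bath at 37°C, under EFS at 15 V, 1.5 ms pulses, 10 s every 100 s, at a submaximal 15 Hz. Antagonist (10 or 100 nM) or vehicle was equilibrated for 60 min. Cumulative butaprost (0.1 nM–10 µM) or PGE2 (0.1 nM–3 µM) was given for at least five EFS responses per concentration. pKB was calculated from same-donor concentration ratios.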

Each structure is given as a SMILES string. pEC50, pIC50: −log10 of the molar value.

A word on the pEC50: it is the EC50 on a negative log10 scale, so that one unit is a factor of ten. As a reminder, the pIC50 is the IC50 on a negative log10 scale, so that one unit is a factor of ten. Take `CCCC1([C@H](O)C/C=C/[C@H]2[C@H](O)CC(=O)[C@@H]2CCCCCCC(=O)OC)CCC1` [BUTAPROST]: the pEC50 in assay [1] was 6.05; in assay [2] it was 6.86. For the same compound, in assay [3], the Activity worked out at 69.1%. In assay [4], the pIC50 was 7.56.

The values are drawn from ChEMBL document CHEMBL5653608 (Br J Pharmacol, 2011).
